From PMC3028369 (Diabetes, 2011) come the findings set out here.

The nature of data set [1]: Aqueous solubility. In kind it is physicochemical.
Data set [2] can be described thus: Oral bioavailability in rats. In kind it is in vivo, rat.
Data set [3] deals with KKA^Y mice. The data set can be described thus: Hyperinsulinemic-euglycemic clamp in diabetic KKA^Y mice. The class given is in vivo, mouse. As to conditions: 20 mg/kg oral gavage four times at 12-h intervals. An outline of the steps: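 Insulin-resistant KKAY mice received test compound at 20 mg/kg by oral gavage four times at 12-h intervals. A jugular catheter was placed under anaesthesia 4–5 days earlier. Plasma [3H]glucose was sampled before, during and at the end. HGP was taken basally and under clamp. N = 7; two-tailed Student t test.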

The test system of data set [4] is C57BL/6 mice. The data set can be described thus: High-fat diet-induced elevated fasting blood glucose. In kind it is in vivo, mouse. As to conditions: 10 mg/kg/day in high-fat diet for 10 weeks, 4-h fast. An outline of the steps:
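C57BL/6 mice ate a high-fat diet (55% of calories from fat) for 10 weeks, with or without test compound at 10 mg/kg/day. Blood glucose was measured after a 4-h fast, N = 5.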

In data set [5] the test system is mouse aortic ECs. The experiment in a line: IL-6 and KC production in mouse aortic ECs. The class given is cell-based. As to conditions: for effect on IL-6 production in ECs (ELISA): 16 h, 10 nmol/L CPA, 100 nmol/L CGS21680, 10 nmol/L Cl-IBMECA. An outline of the steps: (§1)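 Mouse aortic endothelial cells were exposed to the nonselective agonist NECA over a time course. IL-6 and KC were read out as mRNA by quantitative RT-PCR and as secreted protein.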

For data set [6], the system named is mouse aortic ECs. The experiment in a line: Cyclic AMP accumulation in mouse aortic ECs. As to conditions: ECs from C57BL/6 mice. In kind it is cell-based.
Data set [7] relates to mouse aortic ECs. The experiment in a line: IL-6 mRNA induction in mouse aortic ECs. The class given is cell-based. The gist of the method: as §1
The subject of data set [8] is C57BL/6J and adenosine receptor knockout mice. The data set can be described thus: NECA gavage before glucose tolerance test, fasting glucose and plasma IL-6. In kind it is in vivo, mouse. The gist of the method:
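Male 8-week C57BL/6J mice and congenic adenosine receptor knockouts (N = 5) received an oral bolus of vehicle or NECA (0.3 mg/kg) 35 min before an ip GTT (1.25 g/kg). Blood glucose was read by glucometer and AUC calculated. Fasting glucose was taken 35 min after gavage. Plasma IL-6 was measured 4 h after dosing.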

≈ marks a conversion by molar mass, not a printed value.

A word on the aqueous solubility: it is the concentration that dissolves in the medium under given conditions. A higher aqueous solubility goes with a readily soluble substance. The compound `CCCn1c(=O)n(C2CC2)c(=O)c2[nH]c(-c3ccc(N(CC)C(=O)c4cccnc4)nc3)nc21` [ATL-801] registered an aqueous solubility in data set [1] of 30 µg/mL (≈ 65.3 µM). Also, in data set [2], the oral bioavailability is reported as 73%. In addition, in data set [3], the “basal HGP rate” value is reported as “markedly reduced”, the “clamp HGP rate (insulin-stimulated state)” value is on record as “markedly reduced” and the “increase in hepatic insulin action (insulin-mediated percent suppression of basal HGP)” value stood at 30%. Moreover, the “diet-induced elevated fasting blood glucose” value in data set [4] is reported as “significantly reduced”.

On to `CCNC(=O)[C@H]1O[C@@H](n2cnc3c(N)nc(NCCc4ccc(CCC(=O)O)cc4)nc32)[C@H](O)[C@@H]1O` [CGS21680], for which, in data set [5], the “effect on IL-6 production in ECs (ELISA)” value is listed as “without effect”.

Turning to `OC[C@H]1O[C@@H](n2cnc3c(NC4CCCC4)ncnc32)[C@H](O)[C@@H]1O` [CPA], the “effect on IL-6 production in ECs (ELISA)” value in data set [5] is recorded as “without effect”.

With `CNC(=O)[C@H]1O[C@@H](n2cnc3c(NCc4cccc(I)c4)nc(Cl)nc32)[C@H](O)[C@@H]1O` [Cl-IB-MECA], the “effect on IL-6 production in ECs (ELISA)” value in data set [5] is given as “without effect”.

As to `Nc1nc2c(cnn2CCc2ccc(S(=O)(=O)F)cc2)c2nc(-c3ccco3)nn12` [FSPTP], the “effect on NECA-induced increase in cyclic AMP” value in data set [6] (1 μmol/L ATL-692, 100 nmol/L FSPTP) is on record as “not affected”.

Regarding `CCCCCCOC(=O)[C@]1(O)C[C@@H]2O[C@@]1(C)n1c3ccccc3c3c4c(c5c6ccccc6n2c5c31)C(=O)NC4` [KT5720], the “inhibition of IL-6 mRNA induction by NECA” value in data set [7] (ECs, inhibitor at 1 μmol/L) is “significantly inhibited”.

The term EC50 denotes the concentration giving half of the maximal effect. Regarding `CCNC(=O)[C@H]1O[C@@H](n2cnc3c(N)ncnc32)[C@H](O)[C@@H]1O` [NECA, 5′-N-ethylcarboxamidoadensoine], the “plasma IL-6” value in data set [8] (C57BL/6J mice, 4 h after administration) is “increase in plasma IL-6”. Also, the fasting glucose levels entry in data set [8] (C57BL/6 mice, 35 min after gavage) was “significantly increased”. The “glucose disposal during GTT” value in data set [8] (wild-type fasted mice, oral gavage 0.3 mg/kg 35 min before GTT) was “substantial delay in glucose disposal”. In addition, in data set [5] (1 μmol/L, time course), the “IL-6 production (protein) in ECs” value is on record as “more sustained stimulation” and the “production of the murine IL-8 homolog KC in ECs” value is listed as “stimulates the production”. Besides, the half-maximal effective concentration (EC50) in data set [5] (read-out: EC50 to stimulate IL-6 production in ECs, ECs from C57BL/6 mice, 24 h) stood at 140 nM. Further, the “cyclic AMP in ECs” value in data set [6] (agonist alone) is on record as “rapid increase in cyclic AMP”. Besides, the “IL-6 mRNA in ECs” value in data set [7] (1 μmol/L, time course) is listed as “transient increase”.
